Assay [1] concerns the target T1, Delta-type opioid receptor (Homo sapiens, UniProt P41143). As to the kind of experiment: The antagonistic activity tested in [35S]GTP-gamma-S, Recombinant Human Opioid receptor delta 1 transfected in to CHO cells for the displacement of [3H]Cl-DPDPE (delta). It counts as functional, cell-based. In a few lines:
(§1)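 [35S]GTPγS binding in CHO cells expressing cloned human opioid receptors. Antagonist affinity (Ke) was derived from the compound's blockade of a standard agonist: DAMGO at mu, Cl-DPDPE at delta, U69593 at kappa.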
In general terms: GTPγS is a poorly hydrolysed GTP analogue; its binding reports G protein activation.

Assay [2] addresses T2, Mu-type opioid receptor (Homo sapiens, UniProt P35372). As to the kind of experiment: The antagonistic activity tested in [35S]-GTP-gamma S Recombinant Human Opioid receptor mu 1 transfected in to CHO cells for the displacement of [3H]DAMGO (mu). It is filed as functional, cell-based. In a few lines: as §1
The target of assay [3] is T3, Kappa-type opioid receptor (Homo sapiens, UniProt P41145). Briefly: The antagonistic activity of compound was tested in [35S]GTP-gamma-S, Recombinant Human Opioid receptor kappa 1 transfected in to CHO cells for the displacement of [3H]U-69593. It is filed as functional, cell-based. Put shortly: as §1
T3 sequence (P41145 whole entry): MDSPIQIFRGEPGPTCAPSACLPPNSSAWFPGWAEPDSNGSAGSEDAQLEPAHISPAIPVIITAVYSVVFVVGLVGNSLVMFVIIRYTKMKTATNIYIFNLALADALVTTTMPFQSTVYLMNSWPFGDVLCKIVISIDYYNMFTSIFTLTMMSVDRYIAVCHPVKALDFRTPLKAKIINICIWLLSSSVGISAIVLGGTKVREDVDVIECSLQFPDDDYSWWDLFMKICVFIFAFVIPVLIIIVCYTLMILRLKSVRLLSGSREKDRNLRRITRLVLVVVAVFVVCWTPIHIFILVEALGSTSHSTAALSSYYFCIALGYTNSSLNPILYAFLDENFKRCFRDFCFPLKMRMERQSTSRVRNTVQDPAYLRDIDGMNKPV
The nature of assay [4]: Selectivity ratio towards Opioid receptor kappa 1 to Opioid receptor delta 1.
The target in assay [5] is T3, Kappa-type opioid receptor. As to the kind of experiment: Binding affinity towards recombinant human Opioid receptor kappa 1 transfected in to CHO cells for the displacement of [3H]U-69593. It is filed as cell-based. Put shortly: (§2)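 Radioligand displacement (Ki) at cloned human opioid receptors expressed in CHO cells. Radioligands: [3H]DAMGO for mu, [3H]Cl-DPDPE for delta, [3H]U69593 for kappa.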

Assay [6] concerns the target T1, Delta-type opioid receptor. As to the kind of experiment: Binding affinity towards recombinant human Opioid receptor delta 1 transfected in to CHO cells for the displacement of [3H]Cl-DPDPE (delta). It counts as cell-based. In a few lines:
as §2
(In general: Displacement assays read how much labelled ligand stays bound in the presence of the test substance.)

For assay [7], the target named is T2, Mu-type opioid receptor. Briefly: Binding affinity towards recombinant human Opioid receptor mu 1 transfected in to CHO cells for the displacement of [3H]DAMGO (mu). It counts as cell-based. In a few lines: as §2
In assay [8] the target is Opioid receptors; mu & delta (Homo sapiens) (UniProt P41143+P35372). Briefly: Selectivity ratio of Opioid receptor mu 1 to Opioid receptor delta 1. It counts as protein assay.
Chain of Opioid receptors; mu & delta (Homo sapiens) (P35372 whole entry, looked up): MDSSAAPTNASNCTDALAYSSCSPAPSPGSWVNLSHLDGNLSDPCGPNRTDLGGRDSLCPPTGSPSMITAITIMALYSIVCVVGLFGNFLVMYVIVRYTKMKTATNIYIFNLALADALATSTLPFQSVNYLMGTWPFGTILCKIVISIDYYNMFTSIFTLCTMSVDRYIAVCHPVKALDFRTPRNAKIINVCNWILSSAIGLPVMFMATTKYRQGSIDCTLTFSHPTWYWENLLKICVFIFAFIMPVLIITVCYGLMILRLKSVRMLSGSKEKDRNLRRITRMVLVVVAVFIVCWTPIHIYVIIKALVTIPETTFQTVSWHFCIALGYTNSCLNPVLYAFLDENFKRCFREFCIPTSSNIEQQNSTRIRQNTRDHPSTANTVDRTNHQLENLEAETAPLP
Chain of Opioid receptors; mu & delta (Homo sapiens) (P41143 whole entry, looked up): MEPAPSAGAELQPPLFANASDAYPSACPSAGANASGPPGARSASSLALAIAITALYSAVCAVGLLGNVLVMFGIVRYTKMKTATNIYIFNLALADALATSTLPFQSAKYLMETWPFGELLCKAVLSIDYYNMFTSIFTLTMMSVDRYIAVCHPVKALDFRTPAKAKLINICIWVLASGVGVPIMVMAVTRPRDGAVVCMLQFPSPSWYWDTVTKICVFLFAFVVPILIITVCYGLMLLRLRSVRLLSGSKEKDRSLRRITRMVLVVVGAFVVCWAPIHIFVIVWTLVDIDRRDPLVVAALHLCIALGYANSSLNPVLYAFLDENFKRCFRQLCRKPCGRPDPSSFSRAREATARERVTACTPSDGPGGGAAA
The target in assay [9] is T3, Kappa-type opioid receptor. As to the kind of experiment: Binding affinity towards recombinant human Opioid receptor kappa 1 transfected in to CHO cells for the displacement of […]. It is filed as cell-based. In a few lines: as §2
Assay [10] addresses T1, Delta-type opioid receptor. As to the kind of experiment: Partial agonist activity tested in [35S]GTP-gamma-S, Recombinant Human Opioid receptor delta 1 transfected in to CHO cells for the displacement of [3H]Cl-DPDPE (delta). It is filed as functional, cell-based.
Assay [11] concerns the target T1, Delta-type opioid receptor. Briefly: Binding affinity towards recombinant humanOpioid receptor delta 1 transfected in to CHO cells for the displacement of [3H]Cl-DPDPE (delta). It is filed as cell-based. Put shortly: as §2
Assay [12] deals with T1, Delta-type opioid receptor. Briefly: The antagonistic activity tested in [35S]GTP-gamma-S, Recombinant Human Opioid receptor delta 1 in to CHO cells for the displacement of [3H]Cl-DPDPE (delta). It counts as functional, cell-based. Put shortly:
as §1

Assay [13] has as its target T2, Mu-type opioid receptor. As to the kind of experiment: Selectivity ratio Opioid receptor mu 1 to Opioid receptor delta 1.
Assay [14] addresses T2, Mu-type opioid receptor. As to the kind of experiment: The partial agonist activity tested in [35S]-GTP-gamma S Recombinant Human Opioid receptor mu 1 transfected in to CHO cells for the displacement of [3H]-DAMGO (mu). It counts as functional, cell-based.

pEC50, pKi: −log10 of the molar value. Values joined by “and” are separate entries in the source; they are usually repeats but may differ in a detail not shown here. Equal entries are not always repeated.

T1 sequence (P41143 whole entry): as the sequence (P41143 whole entry, looked up) above
T2 sequence (P35372 whole entry): as the sequence (P35372 whole entry, looked up) above

For the molecule `Oc1ccc2c3c1O[C@H]1c4[nH]c5ccccc5c4C[C@@]4(O)[C@@H](C2)N(CC2CC2)CC[C@]314`, the Ke in assay [1] is 0.11 nM; on Mu-type opioid receptor [2], 4.26 nM; in assay [3] it was 4.95 nM.

The pKi is the Ki on a negative log10 scale, so that one unit is a factor of ten. For `COc1ccc2c3c1O[C@H]1c4c(c(-c5ccccc5)cn4Cc4ccccc4)C[C@@]4(O)C(C2)N(C)CC[C@]314`, the Ratio in [4] and in assay [8] was > 31 throughout. For the same molecule, the pKi in assay [5] is < 5.00; in assay [6], 6.49; on Mu-type opioid receptor [7] it was < 5.00.

For the molecule `CCCN1CC[C@]23c4c5ccc(O)c4O[C@H]2c2c(c(-c4ccccc4)cn2Cc2ccccc2)C[C@@]3(O)C1C5`, the results for the pKi (in [9]; in assay [6]; on Mu-type opioid receptor [7]) were 6.72, 7.67 and 7.40, respectively. Also, the Ke in [1] turned out to be 6.4 nM; on Mu-type opioid receptor [2] it was 45.3 nM; in assay [3], 210 nM.

As for `Cc1c(-c2ccccc2)c2c(n1Cc1ccccc1)[C@@H]1Oc3c(O)ccc4c3[C@@]13CCN(CC1CC1)C(C4)[C@]3(O)C2`, the figures for the pKi (in assay [9]; in assay [6]; on Mu-type opioid receptor [7]) were 6.74, 7.76 and 7.28, respectively. For the same molecule, the Ke in assay [1] was 3.68 nM; on Mu-type opioid receptor [2] it was 17.7 nM; in [3], 306 nM. For the same molecule, the Ratio in assay [8] is 3 and 5.

A word on the pEC50: it is −log10 of the EC50, conventionally taken in molar units. As for `CN1CC[C@]23c4c5ccc(O)c4O[C@H]2c2c(c(-c4ccccc4)cn2Cc2ccccc2)C[C@@]3(O)C1C5`, the figures for the Ratio in assay [4] and in [8] were 1.6 and 0.43, respectively. Further, the pKi in assay [5] was 6.73; in assay [6] it was 6.94; at Mu-type opioid receptor [7], 7.31. Also, in assay [10], the pEC50 was 7.26. Also, the Ke at Mu-type opioid receptor [2] was 14.1 nM; in assay [3] it was 1160 nM.

For `Oc1ccc2c3c1O[C@H]1c4c(c(-c5ccccc5)cn4Cc4ccccc4)C[C@@]4(O)C(C2)N(CC2CC2)CC[C@]314`, the pKi is 6.92 in [9], 7.86 in assay [11] and 7.77 at Mu-type opioid receptor [7].

Consider `Cc1ccc(-c2cn(Cc3ccccc3)c3c2C[C@@]2(O)C4Cc5ccc(O)c6c5[C@@]2(CCN4CC2CC2)[C@H]3O6)cc1`, for which the pKi is 6.97 in assay [9], 7.63 in [6] and 7.11 on Mu-type opioid receptor [7]. The values for the Ke in assay [12] and in assay [3] were 2.37 nM and 61.1 nM, respectively. For the same molecule, the Ratio at Mu-type opioid receptor [13] is 3.3. Besides, the pEC50 at Mu-type opioid receptor [14] is 5.87.

The record behind these values is ChEMBL document CHEMBL1135445, “4'-Arylpyrrolomorphinans: effect of a pyrrolo-N-benzyl substituent in enhancing delta-opioid antagonist activity” (J Med Chem, 2002).
